In ChEMBL document CHEMBL2146399, “Anti-androgen receptor activity of apoptotic CK2 inhibitor CX4945 in human prostate cancer LNCap cells” (Bioorg Med Chem Lett, 2012):
pIC50: −log10 of the molar value. Calls of active or inactive are those of the source. No cut-off for these calls is given here.

Key:
LNCaP [1] = assay: Downregulation of CK2alpha expression in human LNCAP cells assessed as reduction of nuclear protein level at 10 uM after 12 to 24 hrs by Western blot analysis; assay type: functional, cell-based
Method in brief: (§1)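 Western blot: cells homogenized and spun at 10,000 g for 15 min. Supernatant kept as cytoplasmic fraction; nuclear proteins extracted with a kit. Denatured proteins run on gels, transferred to PVDF, probed with specific antibodies, and detected by enhanced chemiluminescence.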

LNCaP [2] = assay: Cytotoxicity against human LNCAP cells assessed as cell viability at 10 uM by CCK8 method; assay type: functional, cell-based; settings: TDE = time-dependent effect
LNCaP [3] = assay: Induction of apoptosis in human LNCAP cells at 30 uM after 72 hrs by AnnexinV staining based fluorescent microscopy; assay type: functional, cell-based
Method in brief: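 LNCaP cells (5 10^4) plated on coverslips coated with 1% gelatin and treated 72 h. Annexin V kit staining, fixation in 2% formaldehyde, nuclei counterstained with 10 µg/ml DAPI. Annexin V-positive cells counted by fluorescence microscopy.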

LNCaP [4] = assay: Cytotoxicity against human LNCAP cells assessed as cell viability at 1 to 10 uM after 1 day by luciferase assay; assay type: cell-based; settings: 24 h, in the assay text read “by CCK-8 assay” for “by luciferase assay”
Method in brief: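 LNCaP cells lentivirally transduced with an AR luciferase reporter and selected with 30 µg/ml puromycin. Cells at 4 10^4 per well, kept 1 day in 10% stripped FBS, then treated 1 day in 0.1% stripped FBS with or without 0.1 µM DHT. Luciferase measured for AR activation and CCK-8 for viability; Student's t-test.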

LNCaP [5] = assay: Induction of apoptosis in human LNCAP cells assessed as increase in caspase3 activation at >10 uM after 1 to 2 days; assay type: functional, cell-based
Method in brief: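 LNCaP cells seeded at 1 10^4 per well, cultured 24 h, then treated 1 or 2 days. Caspase-3 activity read with a commercial caspase-3 kit in triplicate. Significance by Student's t-test, P < 0.05.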

[6] = Cytotoxicity against human RWPE1 cells assessed as cell viability after 1 to 3 days by CCK8 method; assay type: cell-based; settings: rwpe-1
Method in brief: (§2)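 Normal prostate RWPE-1 cells kept in keratinocyte serum-free medium with 0.05 mg/ml bovine pituitary extract and 5 ng/ml recombinant human EGF. Cells seeded at 1 10^4 per well, cultured 24 h, then treated 1–3 days. Viability measured by CCK-8 in triplicate.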

[7] = Cytotoxicity against human RWPE1 cells assessed as cell viability at 10 uM after 3 days by CCK8 method; assay type: cell-based, RWPE-1; settings: read-out: Activity; method in brief: as §2
LNCaP [8] = assay: Downregulation of CK2alpha expression in human LNCAP cells assessed as reduction of cytosolic protein level at 10 uM after 12 to 24 hrs by Western blot analysis; assay type: functional, cell-based; method in brief: as §1
LNCaP [9] = assay: Antiapoptotic activity against human LNCAP cells assessed as cell survival at 10 uM after 1 day by CCK8 method; assay type: functional; settings: 24 h, read-out: Activity
LNCaP [10] = assay: Cytotoxicity against human LNCAP cells assessed as cell viability after 4 days by CCK8 method; assay type: functional, cell-based; settings: 96 h
Method in brief: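 LNCaP cells grown in RPMI1640 with 10% FBS plus penicillin/streptomycin at 37 °C, 5% CO2. Cells seeded at 3 10^3 per well, cultured 24 h, then exposed to compound for 4 days. Viability read by CCK-8 absorbance, in triplicate.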

LNCaP [11] = assay: Downregulation of survivin expression in human LNCAP cells at 0.1 to 30 uM after 24 hrs by Western blot analysis; assay type: functional, cell-based; method in brief: as §1
LNCaP [12] = assay: Inhibition of Akt phosphorylation in human LNCAP cells at 0.1 to 30 uM after 30 mins by Western blot analysis; assay type: cell-based; method in brief: as §1

Compound	Activity (LNCaP [1])	Activity (LNCaP [2])	Activity (LNCaP [3])	Activity (LNCaP [4])	Activity (LNCaP [5])	Activity [6]	viability at 72 h, 10 µM [7]	Activity (LNCaP [8])	viability at 10 µM (LNCaP [9])	pIC50 (LNCaP [10])	Activity (LNCaP [11])	inhibition (LNCaP [12])
O=C(O)c1ccc2c(c1)nc(Nc1cccc(Cl)c1)c1ccncc12 [SILMITASERTIB]	Active	tde	Active	Non-toxic	Active	Non-toxic	94%	Active	72%	5.34	–	–
O=c1cc(N2CCOCC2)oc2c(-c3ccccc3)cccc12	–	–	–	–	–	–	–	–	–	–	Active	Active
